Assays:
[1] = biological target: D(1A) dopamine receptor (Rattus norvegicus) (UniProt P18901); assay: Inhibitory activity against Dopamine receptor D1 by displacement of [3H]fenoldopam from homogenated rat striatum
[2] = biological target: D(2) dopamine receptor (Bos taurus) (UniProt P20288); assay: Inhibitory activity against Dopamine receptor D2 by displacement of [3H]spiroperidol from bovine pituitary at 10 uM
[3] = Tested for dopamine-sensitive adenylate cyclase stimulation expressed as %DA stimulation at 10 uM; format: functional
[4] = Tested for dopamine-sensitive adenylate cyclase stimulation; format: functional
[5] = Tested for dopamine-sensitive adenylate cyclase stimulation expressed as ED50; format: functional
Procedure, shortened: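 EC50 is the concentration giving 50% of the maximal adenylate cyclase stimulation attainable with that same compound.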

Sequence of D(1A) dopamine receptor (Rattus norvegicus) (P18901 whole entry): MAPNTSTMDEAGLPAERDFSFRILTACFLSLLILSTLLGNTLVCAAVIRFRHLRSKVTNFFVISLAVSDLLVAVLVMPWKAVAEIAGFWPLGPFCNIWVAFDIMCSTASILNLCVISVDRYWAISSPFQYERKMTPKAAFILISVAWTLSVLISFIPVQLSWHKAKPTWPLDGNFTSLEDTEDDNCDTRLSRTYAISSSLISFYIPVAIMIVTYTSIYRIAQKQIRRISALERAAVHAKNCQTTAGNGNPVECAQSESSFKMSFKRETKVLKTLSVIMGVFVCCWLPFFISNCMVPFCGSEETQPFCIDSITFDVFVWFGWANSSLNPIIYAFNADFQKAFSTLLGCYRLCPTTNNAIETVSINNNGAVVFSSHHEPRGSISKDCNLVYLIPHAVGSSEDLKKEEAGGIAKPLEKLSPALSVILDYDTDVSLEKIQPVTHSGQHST
Sequence of D(2) dopamine receptor (Bos taurus) (P20288 whole entry): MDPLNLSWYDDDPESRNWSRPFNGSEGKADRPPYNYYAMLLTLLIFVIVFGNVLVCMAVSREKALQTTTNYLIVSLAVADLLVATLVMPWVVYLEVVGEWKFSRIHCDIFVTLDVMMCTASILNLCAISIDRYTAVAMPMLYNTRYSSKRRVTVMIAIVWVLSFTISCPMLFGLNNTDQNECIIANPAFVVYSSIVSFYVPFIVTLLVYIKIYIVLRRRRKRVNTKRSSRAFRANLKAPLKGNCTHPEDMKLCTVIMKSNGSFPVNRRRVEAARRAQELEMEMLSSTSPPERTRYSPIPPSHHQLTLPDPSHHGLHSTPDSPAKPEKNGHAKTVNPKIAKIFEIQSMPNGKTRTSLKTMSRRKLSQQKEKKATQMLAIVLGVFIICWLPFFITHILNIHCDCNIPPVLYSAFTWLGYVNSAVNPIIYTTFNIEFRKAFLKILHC

Compound	K bind [1]	inhibition [2]	DA stim [3]	Control [4]	ED50 [5]
Oc1cc2c3c(c1O)CC[C@H]3CNC[C@@H]2c1ccccc1	1.22 µM	0%	15%	20%	
NCCc1ccc(O)c(O)c1					3500 nM
Oc1cc2c(cc1O)[C@@H](c1ccccc1)CNCC2	0.0051 µM		66%		63 nM
Oc1cc2c3c(c1O)CC[C@@H]3CNC[C@@H]2c1ccccc1	0.024 µM	14%	62%		430 nM

— ChEMBL document CHEMBL1123794, “Synthesis, conformation, and dopaminergic activity of 5,6-ethano-bridged derivatives of selective dopaminergic 3-benzazepines” (J Med Chem, 1987)
